ChEMBL document CHEMBL2176974, “A bactericidal guanidinomethyl biaryl that alters the dynamics of bacterial FtsZ polymerization” (J Med Chem, 2012)
Changes are numbered by the printed parent chain. ≈ marks a conversion by molar mass, not a printed value. Calls of active or inactive are those of the source. The rule behind the calls is not given here.

Assays:
[1] = biological target: Cell division protein FtsZ (Staphylococcus aureus, UniProt P0A031, G196A); experiment: Binding affinity to Staphylococcus aureus FtsZ G196A mutant expressed in Escherichia coli BL21 (DE3) at 25 degC by fluorescence anisotropy assay
[2] = test system: Klebsiella pneumoniae; experiment: Antimicrobial activity against Klebsiella pneumoniae ATCC 13883 incubated for 24 hrs by broth microdilution method; assay type: functional; settings: ATCC 13883, 24 h
Outline: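 CLSI broth microdilution. Log-phase bacteria at 10⁵ CFU/mL were added to 2-fold serial dilutions (64 to 0.016 μg/mL) in cation-adjusted Mueller-Hinton broth. Plates were incubated aerobically for 24 h at 37 °C and growth was read as OD600. MIC is the lowest concentration giving 90% growth inhibition.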

[3] = biological target: Cell division protein FtsZ (Staphylococcus aureus, UniProt P0A031, E185A); experiment: Binding affinity to Staphylococcus aureus FtsZ E185A mutant expressed in Escherichia coli BL21 (DE3) at 25 degC by fluorescence anisotropy assay
Outline: (§1)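 Purified SaFtsZ mutant protein (0–25 μM) mixed with 5 μM compound in 50 mM Tris·HCl pH 7.4, 50 mM KCl, 2 mM magnesium acetate. After 5 min at 25 °C, steady-state fluorescence anisotropy read at excitation 245 / emission 318 nm, G-factor corrected, triplicate. Kd from nonlinear least-squares fit.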

[4] = test system: T1, Cell division protein FtsZ (Staphylococcus aureus), P0A031 [E185A]; experiment: Binding affinity to Staphylococcus aureus FtsZ E185A mutant self-polymerization at 20 ug/mL by microtiter plate-based light scattering assay
T1 sequence (whole entry): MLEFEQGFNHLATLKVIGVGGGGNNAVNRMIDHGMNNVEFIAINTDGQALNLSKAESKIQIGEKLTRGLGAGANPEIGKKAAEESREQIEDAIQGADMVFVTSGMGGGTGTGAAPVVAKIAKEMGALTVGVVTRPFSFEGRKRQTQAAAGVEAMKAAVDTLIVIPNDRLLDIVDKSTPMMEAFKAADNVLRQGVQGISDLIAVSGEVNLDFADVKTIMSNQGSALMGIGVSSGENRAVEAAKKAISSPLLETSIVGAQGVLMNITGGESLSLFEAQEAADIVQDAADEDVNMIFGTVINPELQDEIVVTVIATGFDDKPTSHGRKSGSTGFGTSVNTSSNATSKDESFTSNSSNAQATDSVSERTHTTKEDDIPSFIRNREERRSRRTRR

[5] = test system: T2, Cell division protein FtsZ (Staphylococcus aureus), P0A031 [I228R]; experiment: Binding affinity to Staphylococcus aureus FtsZ I228R mutant self-polymerization at 20 ug/mL by microtiter plate-based light scattering assay
T2 sequence (whole entry): T1 sequence (whole entry) with A185E, I228R

[6] = test system: Staphylococcus aureus; experiment: Antimicrobial effect against 3x10^9 CFU/ml methicillin-sensitive Staphylococcus aureus 8325-4 at 4 to 32 times MIC assessed as incidence of colonies growth measured after 24 incubation by large inoculation approach based drug resistance detection method; assay type: functional, organism-based
Outline: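 Inoculum count checked on nonselective plates. Incubated at 37 °C and examined after 24 h and daily thereafter. Mutation frequency = colonies on selective plates / total bacteria plated.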

[7] = biological target: T3, Cell division protein FtsZ (Escherichia coli K-12, UniProt P0A9A6); experiment: Binding affinity to Escherichia coli FtsZ at 25 degC by fluorescence anisotropy assay; settings: read-out: Kd
T3 sequence (P0A9A6 whole entry): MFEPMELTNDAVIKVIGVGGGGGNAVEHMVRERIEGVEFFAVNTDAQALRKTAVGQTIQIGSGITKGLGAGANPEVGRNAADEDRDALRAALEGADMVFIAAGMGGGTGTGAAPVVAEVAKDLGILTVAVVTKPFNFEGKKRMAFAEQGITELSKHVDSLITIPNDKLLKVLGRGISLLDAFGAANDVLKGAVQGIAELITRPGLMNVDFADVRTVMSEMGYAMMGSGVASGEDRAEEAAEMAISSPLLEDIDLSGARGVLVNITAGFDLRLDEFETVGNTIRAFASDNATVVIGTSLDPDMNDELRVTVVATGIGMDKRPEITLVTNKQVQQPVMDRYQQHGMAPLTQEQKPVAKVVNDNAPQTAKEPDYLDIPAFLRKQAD

[8] = Selectivity index, ratio of Kd for Enterococcus faecalis FtsZ to Kd for Escherichia coli FtsZ
Outline: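 Buffer was 50 mM Tris·HCl pH 7.4, 50 mM KCl, 2 mM magnesium acetate. Kd came from nonlinear least-squares fits, and the index is the ratio of the two Kd values.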

[9] = biological target: Cell division protein FtsZ (Staphylococcus aureus, UniProt P0A031, I228R); experiment: Binding affinity to Staphylococcus aureus FtsZ I228R mutant expressed in Escherichia coli BL21 (DE3) at 25 degC by fluorescence anisotropy assay; outline: as §1
[10] = biological target: T4, Cell division protein FtsZ (Staphylococcus aureus, UniProt P0A031); experiment: Binding affinity to Staphylococcus aureus FtsZ expressed in Escherichia coli BL21 (DE3) at 25 degC by fluorescence anisotropy assay; settings: read-out: Kd
T4 sequence (P0A031 whole entry): T1 sequence (whole entry) with A185E
Outline: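 Intrinsic compound fluorescence anisotropy. Compound at 5 μM was titrated with 0–25 μM FtsZ in 50 mM Tris·HCl pH 7.4, 50 mM KCl, 2 mM magnesium acetate. Samples were incubated 5 min at 25 °C, excited at 245 nm with emission at 318 nm, and G-corrected. Runs were in triplicate and averaged. Kd was obtained by nonlinear least-squares fit. SaFtsZ was expressed in E. coli BL21(DE3) and purified by ammonium sulfate, MonoQ and Superdex-200.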

## CC(C)(C)c1ccc(-c2cccc(CNC(=N)N)c2)cc1
[1]
  Kd: 5 µM
[2]
  MIC: 32 µg/mL (≈ 114 µM)
[3]
  Kd: 38.3 µM
[4]
  Activity: inactive
[5]
  Activity: Active
[6]
  Activity: Active
[7]
  Kd: 3.8 µM
[8]
  Ratio: 6
[9]
  Kd: 32.9 µM
[10]
  Kd: 3.5 µM
